Compounds with a hit are over-represented: about 2.7% of the library has one in this group of screens.
pPAFAH FP inh: inhibitors of human plasma PAF acetylhydrolase (pPAFAH). Q13093. recombinant pPAFAH, FP-rhodamine probe fluorescence polarization. inhibition, % at 3.39 µM. 330,000 tested, 1.5% active. AID 463082;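 active = inhibition above the mean inhibition across the screen plus 3 SD, cut at about 25% in these data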;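 note: inhibitors block binding of the rhodamine activity-based probe so polarization drops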
RBBP9 inhibitor: inhibitors of human serine hydrolase RBBP9 | O75884 | recombinant RBBP9, FP-Rh probe fluorescence polarization | inhibition, % at 7.94 µM | 220,000 tested, 0.2% active | AID 1515;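 active = inhibition above the campaign mean of all tested compounds plus 3 SD, cut at about 14% in these data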
Target sequence (O75884 whole entry, looked up): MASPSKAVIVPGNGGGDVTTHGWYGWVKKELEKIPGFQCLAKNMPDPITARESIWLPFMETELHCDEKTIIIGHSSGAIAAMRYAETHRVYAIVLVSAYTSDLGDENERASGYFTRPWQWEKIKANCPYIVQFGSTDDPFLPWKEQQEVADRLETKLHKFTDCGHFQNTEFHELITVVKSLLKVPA
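Measured by – fluorescence polarization · Test system – RBBP9 protein · Input – 2.5 µM RBBP9 dispensing solution, before mixing · Measure – percent inhibition from mP, scaled between DMSO and no-protein wells · Benchmarks – DMSO-treated enzyme wells and wells lacking RBBP9 · Times – preincubation 30 min plus labeling 45 min at 25 °C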
PAFAH1B2 FP inh: blocks human PAF acetylhydrolase 1b catalytic subunit 2; inhibition, % at 3.39 µM; recombinant PAFAH1B2, FP-rhodamine activity probe, fluorescence polarization; 340,000 tested, 1.2% active; P68402;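 active = inhibition above the mean of all tested compounds plus 3 SD, cut at about 24% in these data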
Target sequence (P68402 whole entry, looked up): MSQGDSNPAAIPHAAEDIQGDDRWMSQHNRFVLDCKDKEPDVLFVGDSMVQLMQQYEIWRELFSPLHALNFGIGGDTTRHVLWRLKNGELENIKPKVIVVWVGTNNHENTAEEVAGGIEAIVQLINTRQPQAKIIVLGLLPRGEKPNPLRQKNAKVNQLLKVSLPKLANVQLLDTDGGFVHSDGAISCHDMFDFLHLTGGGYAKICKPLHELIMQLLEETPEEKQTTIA
PAFAH2 FP inh: inhibitors of human PAFAH2. 340,000 tested, 0.99% active. recombinant PAFAH2, FP-rhodamine activity probe, fluorescence polarization. inhibition, % at 3.39 µM. Q99487;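 active = inhibition above the mean over all tested compounds plus 3 SD, cut at about 30% in these data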;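 note: inhibitors block probe labeling of enzyme so polarization drops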
PAFAH1B3 inh: blocks human PAF acetylhydrolase 1B catalytic subunit 3 | Q15102 | recombinant PAFAH1B3, FP-rhodamine probe, fluorescence polarization | inhibition, % at 3.39 µM | 340,000 tested, 0.28% active | AID 492972;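 active = inhibition above the screen-wide average of all tested compounds plus 3 SD, cut at about 25% in these data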
Target sequence (Q15102 whole entry, looked up): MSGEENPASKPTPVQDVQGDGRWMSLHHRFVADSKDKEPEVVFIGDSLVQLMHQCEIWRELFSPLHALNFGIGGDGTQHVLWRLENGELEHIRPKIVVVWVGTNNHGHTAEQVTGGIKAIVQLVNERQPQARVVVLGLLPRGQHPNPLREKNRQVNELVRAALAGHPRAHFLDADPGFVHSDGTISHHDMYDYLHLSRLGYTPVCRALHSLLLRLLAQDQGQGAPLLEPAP
PAFAH2 FP conf: PAFAH2 (human) inhibition, confirmed; shares compounds with PAFAH2 FP inh; recombinant PAFAH2, FP-rhodamine activity probe, fluorescence polarization; inhibition, % at 3.39 µM; 2,300 tested, 65% active; AID 493030;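 active = mean inhibition over three repeats above a set limit taken from the earlier primary screen, cut at about 30% in these data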;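 note: inhibitor blocks binding of rhodamine activity probe so polarization falls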
Each line names hits and unclear results; the compound was inactive in the other large screens (follow-up assays come after a bar, where shown).

O=C(COC(=O)c1ccc(O)cc1)Nc1cccc(S(=O)(=O)NC2=NCCCCC2)c1	PAFAH2 FP inh 39 | PAFAH2 FP conf 43
O=C(COC(=O)C1CC2CCCC(C1)C2=O)Nc1ccc(Cl)cn1 (stereo not given)	PAFAH2 FP inh 47 (no result: RBBP9 inhibitor) | PAFAH2 FP conf inactive
COc1c(-c2ccc(O)cc2)oc2cc(O)cc(O)c2c1=O	none (no result: RBBP9 inhibitor)
Cc1ccc(C(=O)CSc2ccccn2)cc1	none
Cc1ccc(C(=O)c2ccccc2C(=O)OCC(=O)Nc2cccc([N+](=O)[O-])c2)cc1	PAFAH2 FP inh 73 | PAFAH2 FP conf 77
O=c1c2ccccc2nc(/C=C/c2cccnc2)n1CCc1ccccc1	none
Cc1ccc2sc(N(CCCN(C)C)C(=O)CN3C(=O)c4ccccc4C3=O)nc2c1C	none
O=C(COC(=O)c1ccc(O)cc1)Nc1cccc(S(=O)(=O)N2CCCCC2)c1	PAFAH2 FP inh 52 | PAFAH2 FP conf 55
COCCOC(=O)c1c(C)n(C)c2ccc(OC(=O)c3ccco3)cc12	none
CC1CCN(Cc2nnnn2-c2cccc([N+](=O)[O-])c2)CC1	none
O=C(COC(=O)c1ccco1)Nc1cccc(S(=O)(=O)N2CCCCC2)c1	PAFAH2 FP inh 49 (no result: RBBP9 inhibitor) | PAFAH2 FP conf 41
COc1ccc(C(=O)c2ccsc2N)cc1	PAFAH2 FP inh 30 (no result: RBBP9 inhibitor) | PAFAH2 FP conf inactive
O=C(NNC(=O)c1cccc(O)c1)Nc1ccc([N+](=O)[O-])cc1	PAFAH2 FP inh 49 | PAFAH2 FP conf inactive
O=C(COC(=O)/C=C/c1ccccc1)NC(=O)NC1CCCCC1	PAFAH2 FP inh 35 (no result: RBBP9 inhibitor) | PAFAH2 FP conf inactive
CN(C)c1ccc(CNC23CC4CC(CC(C4)C2)C3)cc1	none (no result: pPAFAH FP inh, PAFAH1B2 FP inh, PAFAH2 FP inh, PAFAH1B3 inh)
O=C(O/N=C1\CCS(=O)(=O)c2sccc21)c1ccccc1	PAFAH2 FP inh 73 | PAFAH2 FP conf 71
COc1ccc(S(=O)(=O)C(C#N)c2nc3ccccc3nc2N2CCCC(C)C2)cc1 (stereo not given)	PAFAH2 FP inh 31 | PAFAH2 FP conf inactive
O=C(CNC(=S)N(CCCN1CCOCC1)Cc1cccs1)NCc1ccc(Cl)cc1	PAFAH2 FP inh 48 (no result: RBBP9 inhibitor) | PAFAH2 FP conf 37
COc1ccc(/C=N/NC(=O)C(=O)/C=C2\NC3(CCCC3)Cc3ccccc32)cc1	none
CC1CC1C(=O)OCC(=O)Nc1ccc(Cl)cn1 (stereo not given)	PAFAH2 FP inh 47 (no result: RBBP9 inhibitor) | PAFAH2 FP conf 39
Cc1ccc(S(=O)(=O)c2cc3ccccc3oc2=O)cc1	none
COc1ccc(C(=O)Nc2nnc(S(=O)(=O)N3CCOCC3)s2)cc1	none (no result: RBBP9 inhibitor)
CC(Oc1ccc(-c2ccccc2)c(F)c1)c1ccn(S(=O)(=O)c2ccc(Cl)cc2)n1 (stereo not given)	none
N#Cc1cccc(-c2cn(S(=O)(=O)c3ccc(Cl)cc3)nc2N)c1	none
CC(C)CN(C(=O)CN1C(=O)NC(c2ccccc2)(c2ccccc2)C1=O)C1CCS(=O)(=O)C1 (stereo not given)	none (no result: RBBP9 inhibitor)
Cc1ccc(NC(=O)COC(=O)c2ccco2)cc1C	PAFAH2 FP inh 77 (no result: RBBP9 inhibitor) | PAFAH2 FP conf 59
CCS(=O)(=O)c1ccc(O)c(NC(=O)COc2ccccc2)c1	PAFAH2 FP inh 48 | PAFAH2 FP conf 44
CC(C)=CC(=O)OCC(=O)Nc1cccc([N+](=O)[O-])c1	PAFAH2 FP inh 76 | PAFAH2 FP conf 75
CN(Cc1ccccc1F)C(=O)CCCNC(=O)c1ccc(Cl)cc1	none (no result: RBBP9 inhibitor)
O=c1c(-c2n[nH]c(=S)n2-c2ccccc2)cccn1Cc1cccc(Cl)c1	none
O=C(O/N=C/c1cccc([N+](=O)[O-])c1)C1CC1	PAFAH2 FP inh 92 | PAFAH2 FP conf 78
CC(Nc1cccc2ccccc12)C(=O)N/N=C/c1ccc([N+](=O)[O-])cc1 (stereo not given)	none
CCn1c(N)c(C(=O)NCc2cccnc2)sc1=S	none
Cc1ccc(C)c(S(=O)(=O)N(C)c2ccc(OC(=O)C3CCN(C(=O)Nc4ccccc4)CC3)cc2)c1	PAFAH2 FP inh 32 (no result: pPAFAH FP inh, RBBP9 inhibitor) | PAFAH2 FP conf inactive
S=c1[nH]nc(-c2ccco2)n1/N=C/C=C/c1ccco1	PAFAH2 FP inh 46 | PAFAH2 FP conf inactive
O=C(COC(=O)CC1CCCCC1)Nc1c(Cl)cccc1Cl	PAFAH2 FP inh 38 (no result: RBBP9 inhibitor) | PAFAH2 FP conf 31
CCOc1ccccc1-c1nc(-c2cc3ccc(C)cc3[nH]c2=O)no1	PAFAH2 FP inh 52 | PAFAH2 FP conf 32
O=CNC(Cc1ccccc1)C(=O)O (stereo not given)	none
Cc1ccc(C(=O)OCC(=O)NN2C(=O)NC3(CCC(C)CC3)C2=O)cc1 (stereo not given)	PAFAH2 FP inh 74 (no result: RBBP9 inhibitor) | PAFAH2 FP conf 54
COc1ccc([N+](=O)[O-])cc1NC(=O)c1ccc(Br)s1	none
C[C@H](NC(=O)CCCOc1ccc(Cl)cc1Cl)c1nnc2ccccn12	none (no result: RBBP9 inhibitor)
O=C(CCn1c(=O)oc2ccccc21)Nc1cccc(Cl)c1	PAFAH2 FP inh 43 | PAFAH2 FP conf inactive
CCC(C)N(C(=O)COC(=O)CNC(=O)c1sc2ccccc2c1Cl)C1CCS(=O)(=O)C1 (stereo not given)	none (no result: RBBP9 inhibitor)
Cc1ccc(S(=O)(=O)N2CCCCC2)cc1NC(=O)COC(=O)Cc1c(F)cccc1Cl	none
Cc1cc(OCC(=O)Nc2cccnc2)c2c(C)c(C)c(=O)oc2c1	none (no result: RBBP9 inhibitor)
COc1cccc(NC(=O)COC(=O)c2c(F)cccc2F)c1	PAFAH2 FP inh 57 | PAFAH2 FP conf inactive
Cc1sc2nc(SCC(=O)Nc3cccc(S(N)(=O)=O)c3)[nH]c(=O)c2c1C	PAFAH2 FP inh 35 (no result: RBBP9 inhibitor) | PAFAH2 FP conf inactive
Cc1ccccc1OCCC(=O)Nc1ccccc1C(=O)N1CCCCC1	none (no result: RBBP9 inhibitor)
O=C1CSC(=S)N1N=Cc1c(O)ccc2ccccc12	PAFAH2 FP inh 42 (no result: pPAFAH FP inh, RBBP9 inhibitor) | PAFAH2 FP conf 34
CCSc1ccccc1C(=O)Nc1ccc(S(=O)(=O)NC(C)=O)cc1	none
O=C(COC(=O)c1cccs1)NCc1ccccc1	PAFAH2 FP inh 47 | PAFAH2 FP conf 34
Cc1cc(Cl)ccc1OCC(=O)N/N=C1\CC2C=CCC12 (stereo not given)	none
O=C(OCC(=O)C12CC3CC(CC(C3)C1)C2)c1cccnc1Cl	PAFAH2 FP inh 47 | PAFAH2 FP conf 37
CC1CCC(NC(=O)COC(=O)c2cccnc2Cl)CC1 (stereo not given)	PAFAH2 FP inh 70 (no result: RBBP9 inhibitor) | PAFAH2 FP conf 42
O=S(=O)(c1cccc(S(=O)(=O)N2CCCC2)c1)N1CCCCC1	none (no result: RBBP9 inhibitor)
CCN(CC)c1ccc(C(=O)OCC(=O)Nc2cc(C)on2)cc1	PAFAH2 FP inh 90 (no result: RBBP9 inhibitor) | PAFAH2 FP conf 66
Cc1ccccc1C(=O)N1CCC(n2nccc2NC(=O)C2CC2)CC1	none (no result: RBBP9 inhibitor)
COc1ccc(S(=O)(=O)N2CCOCC2)cc1C(=O)N1CCCC1	none (no result: RBBP9 inhibitor)

Screens from PubChem.
